In ChEMBL document CHEMBL3992564, “Design and synthesis of novel, potent and selective hypoxanthine analogs as adenosine A1 receptor antagonists and their biological evaluation” (Bioorg Med Chem, 2017):
Activity calls are given as the source filed them. The calls are words filed in the database; no cut-off is given here.

Key:
Adenosine receptor A2b [1] = molecular target: T1, Adenosine receptor A2b (Homo sapiens, UniProt P29275); experiment: Displacement of [3H]MRS-1754 from human adenosine A2B receptor expressed in HEK293 cell membranes after 90 mins
T1 sequence (P29275 whole entry): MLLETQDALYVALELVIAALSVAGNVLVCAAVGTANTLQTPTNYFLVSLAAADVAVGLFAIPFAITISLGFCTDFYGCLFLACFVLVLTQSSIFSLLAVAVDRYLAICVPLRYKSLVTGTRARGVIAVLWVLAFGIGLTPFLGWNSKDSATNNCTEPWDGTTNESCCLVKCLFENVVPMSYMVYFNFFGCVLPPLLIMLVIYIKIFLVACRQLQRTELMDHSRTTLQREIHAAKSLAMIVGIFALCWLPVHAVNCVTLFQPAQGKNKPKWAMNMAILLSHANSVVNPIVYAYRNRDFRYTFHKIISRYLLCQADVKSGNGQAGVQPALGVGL
Summary of the method: (§1)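 Membranes from HEK-293 cells stably transfected with human receptor, pre-treated with adenosine deaminase. Radioligands: 1 nM [3H]DPCPX (A1), 1 nM [3H]ZM241385 (A2A), 1.6 nM [3H]MRS-1754 (A2B), 2 nM [3H]HEMADO (A3). Buffers: Tris pH 7.4 (A1, A2A, A3) or pH 6.5 (A2B), with ADA. Incubated 90 min at room temperature, then filtered. Nonspecific binding defined with 100 µM NECA. Ki from 8 concentrations run in triplicate.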

Adenosine receptor A2b [2] = molecular target: T1, Adenosine receptor A2b; experiment: Antagonist activity at human adenosine A2B receptor expressed in HEK293 cells assessed as reduction in NECA-induced increase in cAMP level preincubated for 15 mins followed by NECA addition measured after 15 mins by HTRF assay; type: functional, cell-based
Summary of the method: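 Overnight HEK-A1 or HEK-A2B cultures were treated with 1 U/mL ADA for 90 min at 37°C. Compound was added for 15 min, then agonist for 15 min (1 nM CPA for A1; 70 nM NECA for A2B) at room temperature in incomplete DMEM with ADA. Rolipram (20 µM) was included for A1 only. cAMP was read by HTRF.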

hERG (KCNH2) [3] = molecular target: T2, hERG (KCNH2) (Homo sapiens, UniProt Q12809); experiment: Inhibition of human ERG at 5 uM relative to control
T2 sequence (Q12809 whole entry): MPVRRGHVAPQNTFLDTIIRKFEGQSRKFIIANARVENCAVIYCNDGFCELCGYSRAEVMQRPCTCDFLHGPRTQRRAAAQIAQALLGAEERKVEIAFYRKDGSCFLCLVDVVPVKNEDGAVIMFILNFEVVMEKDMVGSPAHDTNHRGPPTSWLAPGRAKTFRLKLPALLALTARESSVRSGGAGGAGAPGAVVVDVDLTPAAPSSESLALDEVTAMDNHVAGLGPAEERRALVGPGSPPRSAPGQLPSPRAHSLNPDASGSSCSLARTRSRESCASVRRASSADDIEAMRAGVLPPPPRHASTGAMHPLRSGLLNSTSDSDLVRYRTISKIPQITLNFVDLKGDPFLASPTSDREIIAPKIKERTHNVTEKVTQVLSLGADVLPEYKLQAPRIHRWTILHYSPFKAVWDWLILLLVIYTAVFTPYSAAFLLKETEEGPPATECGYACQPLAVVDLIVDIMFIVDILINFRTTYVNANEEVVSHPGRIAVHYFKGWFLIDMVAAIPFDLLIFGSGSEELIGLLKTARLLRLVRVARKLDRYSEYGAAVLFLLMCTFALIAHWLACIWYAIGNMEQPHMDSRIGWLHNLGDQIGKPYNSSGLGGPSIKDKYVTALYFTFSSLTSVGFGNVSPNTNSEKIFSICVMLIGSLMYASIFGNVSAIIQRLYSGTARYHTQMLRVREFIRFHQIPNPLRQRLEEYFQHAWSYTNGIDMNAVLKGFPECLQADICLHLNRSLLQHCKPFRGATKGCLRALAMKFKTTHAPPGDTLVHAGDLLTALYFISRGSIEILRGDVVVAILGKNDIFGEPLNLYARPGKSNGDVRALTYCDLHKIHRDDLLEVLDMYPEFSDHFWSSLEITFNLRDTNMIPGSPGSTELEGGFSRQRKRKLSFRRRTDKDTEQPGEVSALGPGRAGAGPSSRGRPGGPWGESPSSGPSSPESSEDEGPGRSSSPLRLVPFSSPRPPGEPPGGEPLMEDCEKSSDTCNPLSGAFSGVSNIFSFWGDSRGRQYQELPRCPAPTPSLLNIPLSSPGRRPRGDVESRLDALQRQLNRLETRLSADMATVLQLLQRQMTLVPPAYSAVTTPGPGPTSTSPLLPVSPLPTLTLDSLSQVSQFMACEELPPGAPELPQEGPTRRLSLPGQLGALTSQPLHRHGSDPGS

hERG (KCNH2) [4] = molecular target: T2, hERG (KCNH2); experiment: Inhibition of human ERG at 25 uM relative to control
CYP2C9 = CYP2C9 (Homo sapiens, UniProt P11712); experiment: Inhibition of CYP2C9 (unknown origin) at 5 uM relative to control; type: ADME
Sequence of CYP2C9 (P11712 whole entry): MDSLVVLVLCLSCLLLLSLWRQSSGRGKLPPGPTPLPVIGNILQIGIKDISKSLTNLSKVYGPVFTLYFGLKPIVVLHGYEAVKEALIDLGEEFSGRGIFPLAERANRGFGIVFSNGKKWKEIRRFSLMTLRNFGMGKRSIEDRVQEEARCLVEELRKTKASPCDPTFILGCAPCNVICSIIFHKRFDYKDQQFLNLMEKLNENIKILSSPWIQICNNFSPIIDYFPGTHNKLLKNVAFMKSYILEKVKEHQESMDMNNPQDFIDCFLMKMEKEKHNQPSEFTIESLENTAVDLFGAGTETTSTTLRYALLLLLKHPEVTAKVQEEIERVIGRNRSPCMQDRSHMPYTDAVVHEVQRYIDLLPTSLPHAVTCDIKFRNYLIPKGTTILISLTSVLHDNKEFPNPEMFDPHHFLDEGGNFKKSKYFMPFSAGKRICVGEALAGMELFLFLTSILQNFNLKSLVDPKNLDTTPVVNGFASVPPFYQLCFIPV

[5] = Protein binding in mouse plasma at 5 uM; type: ADME, cell-free; details: read-out: PPB (converted)
[6] = Cmax in Wistar rat at 5 mg/kg, po via gavage by LC-Ms/MS analysis; type: ADME, organism-based; design: dose 5 mg/kg, route oral; details: in vivo
Summary of the method: (§2)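 Male Wistar rats (230 ± 15 g), fasted overnight with water available. IV dose of 3 mg/kg given by tail vein as a solution (0.6 mg/mL, 5 mL/kg). PO dose of 5 mg/kg given by gavage as a suspension. Blood was collected into K2EDTA at 0.008 (IV only) to 24 h and plasma was spun off. Samples were precipitated with acetonitrile and run on LC/MS/MS. Parameters came from non-compartmental analysis of individual animals, mean of n = 4.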

[7] = Tmax in Wistar rat at 5 mg/kg, po via gavage by LC-Ms/MS analysis; type: ADME, organism-based; details: in vivo
Summary of the method: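 Male Wistar rats (230 ± 15 g), fasted overnight with water available. IV dosing at 3 mg/kg by tail vein as solution (0.6 mg/mL, 5 mL/kg). PO dosing at 5 mg/kg by oral gavage. Serial blood sampling into K2EDTA from 0.008 (IV only) to 24 h. Plasma precipitated with acetonitrile containing internal standard and analysed by LC/MS/MS. Non-compartmental parameters calculated per animal; values are means of n = 4.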

[8] = AUC(0 to t) in Wistar rat at 5 mg/kg, po via gavage by LC-Ms/MS analysis; type: ADME, organism-based; details: in vivo; summary of the method: as §2
[9] = Plasma concentration in Wistar rat at 5 mg/kg, po via gavage measured at 1 hr post dose by LC-Ms/MS analysis; type: ADME, organism-based
Summary of the method: (§3)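 Male Wistar rats, fasted overnight and for 2 h after dosing, given an oral solution at 5 mg/kg (0.5 mg/mL). Vehicle: NMP 10% with Labrasol 30% or PEG-400 20%, in citrate buffer […]. Blood and brain were taken at discrete time points, n = 2 per time point. Brain was homogenized 1:2 in PBS. Samples were precipitated with acetonitrile and run on LC-MS/MS; LLOQ 10 ng/mL.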

[10] = Plasma concentration in Wistar rat at 5 mg/kg, po via gavage measured at 2 hrs post dose by LC-Ms/MS analysis; type: ADME, organism-based; summary of the method: as §3
[11] = Plasma concentration in Wistar rat at 5 mg/kg, po via gavage measured at 4 hrs post dose by LC-Ms/MS analysis; type: ADME, organism-based; summary of the method: as §3
[12] = Drug uptake in Wistar rat brain at 5 mg/kg, po via gavage measured at 1 hr post dose by LC-Ms/MS analysis; type: ADME, organism-based; details: read-out: Drug uptake; summary of the method: as §3
[13] = Drug uptake in Wistar rat brain at 5 mg/kg, po via gavage measured at 2 hrs post dose by LC-Ms/MS analysis; type: ADME, organism-based; details: read-out: Drug uptake; summary of the method: as §3
[14] = Drug uptake in Wistar rat brain at 5 mg/kg, po via gavage measured at 4 hrs post dose by LC-Ms/MS analysis; type: ADME, organism-based; details: read-out: Drug uptake; summary of the method: as §3
[15] = molecular target: T3, Adenosine receptor A2b (Homo sapiens) (UniProt P29275); experiment: Displacement of [3H]MRS-1754 from human adenosine A2B receptor expressed in HEK293 cell membranes at 1 uM after 90 mins relative to control; summary of the method: as §1
T3 sequence (whole entry): T1 sequence (P29275 whole entry)

[16] = molecular target: T3, Adenosine receptor A2b (Homo sapiens); experiment: Displacement of [3H]MRS-1754 from human adenosine A2B receptor expressed in HEK293 cell membranes at 30 uM after 90 mins relative to control; summary of the method: as §1
Adenosine receptor A2a = Adenosine receptor A2a (Homo sapiens, UniProt P29274); experiment: Displacement of [3H]ZM241385 from human adenosine A2A receptor expressed in HEK293 cell membranes at 1 uM after 90 mins relative to control; summary of the method: as §1
Sequence of Adenosine receptor A2a (P29274 whole entry): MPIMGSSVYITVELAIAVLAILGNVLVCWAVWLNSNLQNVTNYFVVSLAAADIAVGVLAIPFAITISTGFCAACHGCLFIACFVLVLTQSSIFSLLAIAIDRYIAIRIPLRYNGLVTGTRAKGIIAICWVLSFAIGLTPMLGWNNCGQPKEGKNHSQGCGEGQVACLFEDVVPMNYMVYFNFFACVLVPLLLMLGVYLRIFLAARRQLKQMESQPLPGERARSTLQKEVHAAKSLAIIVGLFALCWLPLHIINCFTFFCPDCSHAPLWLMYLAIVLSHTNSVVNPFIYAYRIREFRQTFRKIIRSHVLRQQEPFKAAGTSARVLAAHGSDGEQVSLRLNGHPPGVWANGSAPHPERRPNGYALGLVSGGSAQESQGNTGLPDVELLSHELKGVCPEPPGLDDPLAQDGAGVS

CYP2C19 = CYP2C19 (Homo sapiens, UniProt P33261); experiment: Inhibition of CYP2C19 (unknown origin) at 5 uM relative to control; type: ADME
Sequence of CYP2C19 (P33261 whole entry): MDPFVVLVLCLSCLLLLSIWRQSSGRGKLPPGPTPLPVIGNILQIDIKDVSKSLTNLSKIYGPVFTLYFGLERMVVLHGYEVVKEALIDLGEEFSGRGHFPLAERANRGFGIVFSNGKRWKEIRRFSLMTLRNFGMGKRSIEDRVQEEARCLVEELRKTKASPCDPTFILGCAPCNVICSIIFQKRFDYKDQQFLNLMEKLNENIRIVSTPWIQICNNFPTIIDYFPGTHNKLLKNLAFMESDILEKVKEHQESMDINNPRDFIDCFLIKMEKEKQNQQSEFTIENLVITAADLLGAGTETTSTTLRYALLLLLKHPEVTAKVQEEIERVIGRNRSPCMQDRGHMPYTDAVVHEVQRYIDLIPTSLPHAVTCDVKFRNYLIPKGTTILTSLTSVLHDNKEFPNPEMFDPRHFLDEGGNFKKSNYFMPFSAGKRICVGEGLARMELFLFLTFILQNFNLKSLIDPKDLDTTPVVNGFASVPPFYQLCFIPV

[17] = Drug metabolism assessed as hydroxylation at N-1 propyl by metabolic soft spot analysis; type: physicochemical
[18] = Drug metabolism assessed as dehydration by metabolic soft spot analysis; type: physicochemical
[19] = Ratio of drug level in Wistar rat brain to plasma at 5 mg/kg, po via gavage measured at 4 hrs post dose by LC-Ms/MS analysis; type: ADME, organism-based; details: read-out: BPR; summary of the method: as §3
Rattus norvegicus [20] = experiment: Diuretic activity in Wistar rat at 10 to 30 mg/kg, po via gavage measured after 4 hrs; type: functional, organism-based
Summary of the method: (§4)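 Male Wistar rats (250-300 g, n = 6) dosed orally at 5 mL/kg. Vehicles: DMAC 5%/NaOH/saline, or NMP 10%/PEG-400 20%/saline pH 12.0. Rats were then kept singly in metabolic cages without food or water for 4 h. Urine volume, Na+ and K+ were measured with a biochemistry analyser.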

Rattus norvegicus [21] = experiment: Natriuretic activity in Wistar rat at 3 to 30 mg/kg, po via gavage measured after 4 hrs; type: functional, organism-based; summary of the method: as §4
Rattus norvegicus [22] = experiment: Kaliuretic activity in Wistar rat at 3 to 30 mg/kg, po via gavage measured after 4 hrs; type: functional, organism-based; summary of the method: as §4

Ki (Adenosine receptor A2b [1]) [nM]	Ki (Adenosine receptor A2b [2]) [nM]	inhibition at 5 µM (CYP2C9) [%]	fraction unbound at 5 µM [5]	Cmax [6] [nM]	Tmax [7] [min]	AUC(0-t) [8] [µM·h]	concentration at 1 h [9] [nM]	concentration at 2 h [10] [nM]	concentration at 4 h [11] [nM]	concentration at 1 h [12]	concentration at 2 h [13]	concentration at 4 h [14]	inhibition (Adenosine receptor A2a)	inhibition at 5 µM (CYP2C19) [%]	SMILES	inhibition at 5 µM (hERG (KCNH2) [3]) [%]	inhibition at 25 µM (hERG (KCNH2) [4]) [%]	also measured
1100	650 to 690	7	0.05	1740	18	1.6	670	540	40	10 ng/g	10 ng/g	10 ng/g			CCCn1c(-c2cccc(OC)c2)nc2nc(C3CCCC3)[nH]c2c1=O	9	72	
	560	4											33%	10	CCCn1c(Oc2cccnc2C)nc2nc(C3CCCC3)[nH]c2c1=O			inhibition [15]: 49%; inhibition [16]: 91%; Drug metabolism [17]: Metabolite_Detected; Drug metabolism [18]: Metabolite_Detected
> 10000	> 10000		0.01	9710	97.8	3.19	1640	940	1810	90 nM	50 nM	80 nM	inactive	0	CCCn1c(Oc2ccc(F)c(F)c2)nc2nc(C3CCCC3)[nH]c2c1=O	2	4	IC50 (Adenosine receptor A2b [1]): > 10000 nM; Kp at 4 h [19]: 0.05; Activity (Rattus norvegicus [20]): Active; Activity (Rattus norvegicus [21]): Active; Activity (Rattus norvegicus [22]): Active
